In publication PMC10494472 (Saudi Pharmaceutical Journal : SPJ, 2023):
pIC50: −log10 of the molar value.

Legend:
Format in all cases: biochemical
FAS from chicken liver = FAS from chicken liver (Gallus gallus, UniProt P12276); test: FAS inhibition assay
Outline: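 Chicken liver FAS (10 µg) with test compound (10–200 µg/mL) in 100 mM potassium phosphate buffer containing 1 mM dithiothreitol, 1 mM EDTA, 10 µM malonyl-CoA, 3 µM acetyl-CoA and 35 µM NADPH. Activity was followed at 37 °C as the change in NADPH absorbance at 340 nm. The blank omitted the enzyme.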

α-glucosidase (maltase) = α-glucosidase (maltase) (Saccharomyces cerevisiae, UniProt P53341); test: α-glucosidase inhibition assay
XO = XO (Bos taurus, UniProt P80457); test: XO inhibition assay
Sequence of XO (P80457 whole entry): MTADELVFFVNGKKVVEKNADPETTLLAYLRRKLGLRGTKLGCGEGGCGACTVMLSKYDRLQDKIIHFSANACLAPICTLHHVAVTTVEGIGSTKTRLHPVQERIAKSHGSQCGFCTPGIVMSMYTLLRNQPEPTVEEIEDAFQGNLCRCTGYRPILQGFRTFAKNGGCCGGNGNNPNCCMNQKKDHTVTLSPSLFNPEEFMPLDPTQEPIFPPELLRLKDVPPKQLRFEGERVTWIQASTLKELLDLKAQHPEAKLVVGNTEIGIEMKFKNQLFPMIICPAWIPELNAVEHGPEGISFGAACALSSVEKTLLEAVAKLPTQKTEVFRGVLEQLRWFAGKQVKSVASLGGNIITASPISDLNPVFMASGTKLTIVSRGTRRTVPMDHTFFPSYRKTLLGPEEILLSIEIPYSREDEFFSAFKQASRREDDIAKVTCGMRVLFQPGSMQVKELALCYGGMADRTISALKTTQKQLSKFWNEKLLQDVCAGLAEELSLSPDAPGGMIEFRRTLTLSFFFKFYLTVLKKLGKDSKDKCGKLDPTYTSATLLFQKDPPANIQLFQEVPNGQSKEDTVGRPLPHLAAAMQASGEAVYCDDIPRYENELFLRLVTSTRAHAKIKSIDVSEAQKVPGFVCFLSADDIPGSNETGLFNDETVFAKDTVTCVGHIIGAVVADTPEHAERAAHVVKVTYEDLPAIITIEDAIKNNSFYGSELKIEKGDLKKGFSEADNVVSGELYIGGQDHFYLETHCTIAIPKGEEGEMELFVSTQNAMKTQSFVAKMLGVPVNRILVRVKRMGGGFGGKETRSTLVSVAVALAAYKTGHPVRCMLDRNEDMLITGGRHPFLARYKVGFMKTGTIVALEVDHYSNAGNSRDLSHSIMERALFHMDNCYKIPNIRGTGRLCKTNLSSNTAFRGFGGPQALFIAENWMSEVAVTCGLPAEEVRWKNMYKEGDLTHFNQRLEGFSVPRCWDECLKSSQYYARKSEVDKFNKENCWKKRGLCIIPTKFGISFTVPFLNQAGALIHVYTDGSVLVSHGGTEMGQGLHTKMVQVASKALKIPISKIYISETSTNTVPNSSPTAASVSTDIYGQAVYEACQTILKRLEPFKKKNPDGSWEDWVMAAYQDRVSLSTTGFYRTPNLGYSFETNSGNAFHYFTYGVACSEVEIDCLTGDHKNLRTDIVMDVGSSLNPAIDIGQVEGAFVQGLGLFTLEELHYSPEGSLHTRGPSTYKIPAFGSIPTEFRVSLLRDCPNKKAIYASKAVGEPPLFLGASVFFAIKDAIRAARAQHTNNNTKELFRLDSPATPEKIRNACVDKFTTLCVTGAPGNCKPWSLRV

Sequence of FAS from chicken liver (P12276 whole entry): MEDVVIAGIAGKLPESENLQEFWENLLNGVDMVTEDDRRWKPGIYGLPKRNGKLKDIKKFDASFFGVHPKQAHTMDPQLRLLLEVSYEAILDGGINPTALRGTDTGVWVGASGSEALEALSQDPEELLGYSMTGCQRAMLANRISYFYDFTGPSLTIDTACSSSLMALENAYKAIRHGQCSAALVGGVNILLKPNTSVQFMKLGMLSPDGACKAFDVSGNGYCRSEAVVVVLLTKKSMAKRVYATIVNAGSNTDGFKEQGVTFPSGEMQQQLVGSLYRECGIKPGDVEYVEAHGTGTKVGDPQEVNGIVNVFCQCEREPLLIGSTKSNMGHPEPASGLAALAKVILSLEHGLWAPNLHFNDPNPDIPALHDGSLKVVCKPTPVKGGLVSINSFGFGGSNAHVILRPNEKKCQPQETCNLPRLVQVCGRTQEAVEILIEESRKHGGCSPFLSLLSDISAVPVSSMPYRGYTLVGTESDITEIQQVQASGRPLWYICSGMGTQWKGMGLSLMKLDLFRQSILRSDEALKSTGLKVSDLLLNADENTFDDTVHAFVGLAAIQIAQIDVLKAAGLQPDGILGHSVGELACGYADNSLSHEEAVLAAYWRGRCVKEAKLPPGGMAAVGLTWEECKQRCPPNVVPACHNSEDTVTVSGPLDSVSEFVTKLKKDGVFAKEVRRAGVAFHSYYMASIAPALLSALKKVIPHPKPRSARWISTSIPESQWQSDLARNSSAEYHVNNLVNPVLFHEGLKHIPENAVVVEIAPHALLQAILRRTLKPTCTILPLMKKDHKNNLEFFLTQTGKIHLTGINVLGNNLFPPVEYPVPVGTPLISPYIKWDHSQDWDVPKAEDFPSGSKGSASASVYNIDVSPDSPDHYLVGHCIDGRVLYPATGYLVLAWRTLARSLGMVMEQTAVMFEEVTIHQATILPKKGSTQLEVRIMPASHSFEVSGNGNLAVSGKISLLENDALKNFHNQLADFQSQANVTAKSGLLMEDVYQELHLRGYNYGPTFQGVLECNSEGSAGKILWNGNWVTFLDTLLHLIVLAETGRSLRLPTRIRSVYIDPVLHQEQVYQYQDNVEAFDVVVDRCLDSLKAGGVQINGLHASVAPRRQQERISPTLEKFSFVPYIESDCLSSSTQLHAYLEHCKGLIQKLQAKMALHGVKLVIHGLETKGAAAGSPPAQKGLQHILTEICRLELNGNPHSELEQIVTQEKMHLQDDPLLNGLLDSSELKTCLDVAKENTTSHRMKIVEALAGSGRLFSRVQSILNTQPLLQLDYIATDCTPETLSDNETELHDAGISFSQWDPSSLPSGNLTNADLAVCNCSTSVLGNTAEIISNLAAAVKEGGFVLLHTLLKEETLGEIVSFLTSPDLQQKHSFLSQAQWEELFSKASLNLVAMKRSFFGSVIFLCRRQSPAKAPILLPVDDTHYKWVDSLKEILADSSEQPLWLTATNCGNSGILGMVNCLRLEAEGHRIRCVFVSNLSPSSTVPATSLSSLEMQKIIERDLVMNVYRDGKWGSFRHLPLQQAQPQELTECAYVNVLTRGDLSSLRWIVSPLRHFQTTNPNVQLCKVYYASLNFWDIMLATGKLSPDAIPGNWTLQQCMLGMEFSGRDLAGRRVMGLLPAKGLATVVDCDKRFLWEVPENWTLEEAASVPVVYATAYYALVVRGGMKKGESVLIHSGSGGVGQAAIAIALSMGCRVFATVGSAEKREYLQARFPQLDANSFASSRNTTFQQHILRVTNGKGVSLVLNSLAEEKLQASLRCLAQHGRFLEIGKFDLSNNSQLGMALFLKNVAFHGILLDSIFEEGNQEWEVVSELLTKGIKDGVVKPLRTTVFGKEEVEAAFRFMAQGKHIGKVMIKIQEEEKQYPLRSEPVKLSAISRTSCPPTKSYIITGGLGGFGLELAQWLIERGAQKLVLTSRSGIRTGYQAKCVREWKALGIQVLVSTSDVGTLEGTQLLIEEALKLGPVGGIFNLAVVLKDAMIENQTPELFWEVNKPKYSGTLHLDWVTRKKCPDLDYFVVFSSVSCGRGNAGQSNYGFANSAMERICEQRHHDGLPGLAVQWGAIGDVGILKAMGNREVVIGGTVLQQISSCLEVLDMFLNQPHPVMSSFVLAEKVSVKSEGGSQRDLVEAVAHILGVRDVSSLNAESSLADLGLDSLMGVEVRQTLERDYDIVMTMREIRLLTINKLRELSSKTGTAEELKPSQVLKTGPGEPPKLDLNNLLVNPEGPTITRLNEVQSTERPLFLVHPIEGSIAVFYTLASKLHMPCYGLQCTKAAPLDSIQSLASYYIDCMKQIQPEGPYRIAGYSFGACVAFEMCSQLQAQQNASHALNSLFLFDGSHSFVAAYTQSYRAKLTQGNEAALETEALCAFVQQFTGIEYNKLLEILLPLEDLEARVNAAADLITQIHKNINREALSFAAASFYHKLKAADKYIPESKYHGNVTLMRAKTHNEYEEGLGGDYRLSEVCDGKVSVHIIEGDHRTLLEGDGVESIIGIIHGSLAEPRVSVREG
Sequence of α-glucosidase (maltase) (P53341 whole entry): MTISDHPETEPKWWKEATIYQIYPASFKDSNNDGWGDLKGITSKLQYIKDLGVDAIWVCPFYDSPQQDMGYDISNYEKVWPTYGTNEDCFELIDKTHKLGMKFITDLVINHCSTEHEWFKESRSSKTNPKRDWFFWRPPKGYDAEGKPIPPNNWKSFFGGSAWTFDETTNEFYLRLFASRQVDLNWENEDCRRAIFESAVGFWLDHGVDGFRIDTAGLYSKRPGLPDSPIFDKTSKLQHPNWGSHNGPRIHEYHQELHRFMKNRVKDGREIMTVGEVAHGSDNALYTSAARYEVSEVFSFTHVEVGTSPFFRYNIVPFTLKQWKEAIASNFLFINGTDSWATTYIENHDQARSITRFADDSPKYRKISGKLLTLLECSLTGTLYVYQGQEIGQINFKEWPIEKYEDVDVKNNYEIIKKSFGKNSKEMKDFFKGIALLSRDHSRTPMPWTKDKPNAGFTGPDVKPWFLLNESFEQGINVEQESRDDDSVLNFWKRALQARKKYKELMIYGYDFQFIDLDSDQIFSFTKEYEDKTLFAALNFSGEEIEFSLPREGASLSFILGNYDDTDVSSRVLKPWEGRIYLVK

| Compound | pIC50 (FAS from chicken liver) | pIC50 (α-glucosidase (maltase)) | pIC50 (XO) |
| --- | --- | --- | --- |
| COc1ccc(-c2cc(=O)c3c(O)cc(O)c(-c4cc(-c5cc(=O)c6c(O)cc(O)cc6o5)ccc4O)c3o2)cc1 [Compound 3, podocarpusflavone A] | 4.36 |  |  |
| C=C(C)[C@@H]1CC[C@]2(CO)CC[C@]3(C)[C@H](CC[C@@H]4[C@@]5(C)CC[C@H](O)C(C)(C)[C@@H]5CC[C@]43C)[C@@H]12 [Compound 2, betulin] | 4.20 | 4.06 | 4.16 |
| C=C(C)[C@@H]1CC[C@]2(C)CC[C@]3(C)[C@H](CC[C@@H]4[C@@]5(C)CC[C@H](O)C(C)(C)[C@@H]5CC[C@]43C)[C@@H]12 [Compound 1, lupeol] | 4.01 | 4.00 | 3.96 |
| O=c1cc(-c2ccc(O)c(-c3c(O)cc(O)c4c(=O)cc(-c5ccc(O)cc5)oc34)c2)oc2cc(O)cc(O)c12 [Compound 4, amentoflavone] | 4.12 | 4.03 |  |
